{"source": "ChEMBL document CHEMBL1629696", "about": "“Identification of a novel transposon (Tn6072) and a truncated staphylococcal cassette chromosome mec element in methicillin-resistant Staphylococcus aureus ST239” (2010)", "format_in_all_cases": "functional", "key": {"Staphylococcus aureus [1]": {"tested_on": "Staphylococcus aureus", "experiment": "Antimicrobial activity against methicillin-resistant Staphylococcus aureus 16691 by broth dilution method", "outline": "(§1)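 Oxacillin MIC by broth dilution per CLSI guidelines, on clinical MRSA isolates collected March 2004–June 2005 at a county hospital in Braşov, Romania. Bacterial suspensions were incubated 24 h at 37°C and growth was read as OD600. S. aureus MRSA252 and MSSA476 served as positive and negative controls.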"}, "Staphylococcus aureus [2]": {"tested_on": "Staphylococcus aureus", "experiment": "Antimicrobial activity against methicillin-resistant Staphylococcus aureus 16708 by broth dilution method", "outline": "as §1"}, "Staphylococcus aureus [3]": {"tested_on": "Staphylococcus aureus", "experiment": "Antimicrobial activity against methicillin-resistant Staphylococcus aureus 16689 by broth dilution method", "outline": "as §1"}, "Staphylococcus aureus [4]": {"tested_on": "Staphylococcus aureus", "experiment": "Antimicrobial activity against methicillin-resistant Staphylococcus aureus 16698 by broth dilution method", "outline": "as §1"}, "Staphylococcus aureus [5]": {"tested_on": "Staphylococcus aureus", "experiment": "Antimicrobial activity against methicillin-resistant Staphylococcus aureus 16679 by broth dilution method", "outline": "as §1"}, "Staphylococcus aureus [6]": {"tested_on": "Staphylococcus aureus", "experiment": "Antimicrobial activity against methicillin-resistant Staphylococcus aureus 85/2082 by broth dilution method"}, "Staphylococcus aureus [7]": {"tested_on": "Staphylococcus aureus", "experiment": "Antimicrobial activity against methicillin-resistant Staphylococcus aureus 16677 by broth dilution method", "outline": "as §1"}, "Staphylococcus aureus [8]": {"tested_on": "Staphylococcus aureus", "experiment": "Antimicrobial activity against methicillin-resistant Staphylococcus aureus 16652 by broth dilution method", "outline": "as §1"}, "Staphylococcus aureus [9]": {"tested_on": "Staphylococcus aureus", "experiment": "Antimicrobial activity against methicillin-resistant Staphylococcus aureus 16674 by broth dilution method", "outline": "as §1"}, "Staphylococcus aureus [10]": {"tested_on": "Staphylococcus aureus", "experiment": "Antimicrobial activity against methicillin-resistant Staphylococcus aureus HDG2 by broth dilution method"}, "Staphylococcus aureus [11]": {"tested_on": "Staphylococcus aureus", "experiment": "Antimicrobial activity against methicillin-resistant Staphylococcus aureus 16699 by broth dilution method", "outline": "as §1"}, "Staphylococcus aureus [12]": {"tested_on": "Staphylococcus aureus", "experiment": "Antimicrobial activity against methicillin-resistant Staphylococcus aureus 16686 by broth dilution method", "outline": "as §1"}, "Staphylococcus aureus [13]": {"tested_on": "Staphylococcus aureus", "experiment": "Antimicrobial activity against methicillin-resistant Staphylococcus aureus 16696 by broth dilution method", "outline": "as §1"}, "Staphylococcus aureus [14]": {"tested_on": "Staphylococcus aureus", "experiment": "Antimicrobial activity against methicillin-resistant Staphylococcus aureus 16703 by broth dilution method", "outline": "as §1"}, "Staphylococcus aureus [15]": {"tested_on": "Staphylococcus aureus", "experiment": "Antimicrobial activity against methicillin-resistant Staphylococcus aureus 16666 by broth dilution method", "outline": "as §1"}, "Staphylococcus aureus [16]": {"tested_on": "Staphylococcus aureus", "experiment": "Antimicrobial activity against methicillin-resistant Staphylococcus aureus 16645 by broth dilution method", "outline": "as §1"}, "Staphylococcus aureus [17]": {"tested_on": "Staphylococcus aureus", "experiment": "Antimicrobial activity against methicillin-resistant Staphylococcus aureus 16670 by broth dilution method", "outline": "as §1"}, "Staphylococcus aureus [18]": {"tested_on": "Staphylococcus aureus", "experiment": "Antimicrobial activity against methicillin-resistant Staphylococcus aureus 16683 by broth dilution method", "outline": "as §1"}, "Staphylococcus aureus [19]": {"tested_on": "Staphylococcus aureus", "experiment": "Antimicrobial activity against methicillin-resistant Staphylococcus aureus 16676 by broth dilution method", "outline": "as §1"}, "Staphylococcus aureus [20]": {"tested_on": "Staphylococcus aureus", "experiment": "Antimicrobial activity against methicillin-resistant Staphylococcus aureus 16684 by broth dilution method", "outline": "as §1"}, "Staphylococcus aureus [21]": {"tested_on": "Staphylococcus aureus", "experiment": "Antimicrobial activity against methicillin-resistant Staphylococcus aureus 16688 by broth dilution method", "outline": "as §1"}, "Staphylococcus aureus [22]": {"tested_on": "Staphylococcus aureus", "experiment": "Antimicrobial activity against methicillin-resistant Staphylococcus aureus 16680 by broth dilution method", "outline": "as §1"}, "Staphylococcus aureus [23]": {"tested_on": "Staphylococcus aureus", "experiment": "Antimicrobial activity against methicillin-resistant Staphylococcus aureus 16687 by broth dilution method", "outline": "as §1"}, "Staphylococcus aureus [24]": {"tested_on": "Staphylococcus aureus", "experiment": "Antimicrobial activity against methicillin-resistant Staphylococcus aureus 16704 by broth dilution method", "outline": "as §1"}, "Staphylococcus aureus [25]": {"tested_on": "Staphylococcus aureus", "experiment": "Antimicrobial activity against methicillin-resistant Staphylococcus aureus 16646 by broth dilution method", "outline": "as §1"}, "Staphylococcus aureus [26]": {"tested_on": "Staphylococcus aureus", "experiment": "Antimicrobial activity against methicillin-resistant Staphylococcus aureus 16656 by broth dilution method", "outline": "as §1"}, "Staphylococcus aureus [27]": {"tested_on": "Staphylococcus aureus", "experiment": "Antimicrobial activity against methicillin-resistant Staphylococcus aureus 16678 by broth dilution method", "outline": "as §1"}, "Staphylococcus aureus [28]": {"tested_on": "Staphylococcus aureus", "experiment": "Antimicrobial activity against methicillin-resistant Staphylococcus aureus 16695 by broth dilution method", "outline": "as §1"}, "Staphylococcus aureus [29]": {"tested_on": "Staphylococcus aureus", "experiment": "Antimicrobial activity against methicillin-resistant Staphylococcus aureus 16658 by broth dilution method", "outline": "as §1"}, "Staphylococcus aureus [30]": {"tested_on": "Staphylococcus aureus", "experiment": "Antimicrobial activity against methicillin-resistant Staphylococcus aureus 16653 by broth dilution method", "outline": "as §1"}, "Staphylococcus aureus [31]": {"tested_on": "Staphylococcus aureus", "experiment": "Antimicrobial activity against methicillin-resistant Staphylococcus aureus 16671 by broth dilution method", "outline": "as §1"}, "Staphylococcus aureus [32]": {"tested_on": "Staphylococcus aureus", "experiment": "Antimicrobial activity against methicillin-resistant Staphylococcus aureus 16651 by broth dilution method", "outline": "as §1"}, "Staphylococcus aureus [33]": {"tested_on": "Staphylococcus aureus", "experiment": "Antimicrobial activity against methicillin-resistant Staphylococcus aureus 16702 by broth dilution method", "outline": "as §1"}, "Staphylococcus aureus [34]": {"tested_on": "Staphylococcus aureus", "experiment": "Antimicrobial activity against methicillin-resistant Staphylococcus aureus 16700 by broth dilution method", "outline": "as §1"}, "Staphylococcus aureus [35]": {"tested_on": "Staphylococcus aureus", "experiment": "Antimicrobial activity against methicillin-resistant Staphylococcus aureus 16692 by broth dilution method", "outline": "as §1"}, "Staphylococcus aureus [36]": {"tested_on": "Staphylococcus aureus", "experiment": "Antimicrobial activity against methicillin-resistant Staphylococcus aureus 16672 by broth dilution method", "outline": "as §1"}}, "data": [{"smiles": "Cc1onc(-c2ccccc2)c1C(=O)N[C@@H]1C(=O)N2[C@@H]1SC(C)(C)[C@@H]2C(=O)O", "note": "[OXACILLIN]", "values": [{"measurement": "MIC", "setting": "Staphylococcus aureus [1]", "result": 256, "unit": "µg/mL"}, {"measurement": "MIC", "setting": "Staphylococcus aureus [2]", "result": 256, "unit": "µg/mL"}, {"measurement": "MIC", "setting": "Staphylococcus aureus [3]", "result": 512, "unit": "µg/mL"}, {"measurement": "MIC", "setting": "Staphylococcus aureus [4]", "result": 512, "unit": "µg/mL"}, {"measurement": "MIC", "setting": "Staphylococcus aureus [5]", "result": 512, "unit": "µg/mL"}, {"measurement": "MIC", "setting": "Staphylococcus aureus [6]", "result": 16, "unit": "µg/mL"}, {"measurement": "MIC", "setting": "Staphylococcus aureus [7]", "result": 256, "unit": "µg/mL"}, {"measurement": "MIC", "setting": "Staphylococcus aureus [8]", "result": 512, "unit": "µg/mL"}, {"measurement": "MIC", "setting": "Staphylococcus aureus [9]", "result": 256, "unit": "µg/mL"}, {"measurement": "MIC", "setting": "Staphylococcus aureus [10]", "result": 64, "unit": "µg/mL"}, {"measurement": "MIC", "setting": "Staphylococcus aureus [11]", "result": 256, "unit": "µg/mL"}, {"measurement": "MIC", "setting": "Staphylococcus aureus [12]", "result": 512, "unit": "µg/mL"}, {"measurement": "MIC", "setting": "Staphylococcus aureus [13]", "result": 512, "unit": "µg/mL"}, {"measurement": "MIC", "setting": "Staphylococcus aureus [14]", "result": 256, "unit": "µg/mL"}, {"measurement": "MIC", "setting": "Staphylococcus aureus [15]", "result": 256, "unit": "µg/mL"}, {"measurement": "MIC", "setting": "Staphylococcus aureus [16]", "result": "> 512", "unit": "µg/mL"}, {"measurement": "MIC", "setting": "Staphylococcus aureus [17]", "result": 512, "unit": "µg/mL"}, {"measurement": "MIC", "setting": "Staphylococcus aureus [18]", "result": 256, "unit": "µg/mL"}, {"measurement": "MIC", "setting": "Staphylococcus aureus [19]", "result": 512, "unit": "µg/mL"}, {"measurement": "MIC", "setting": "Staphylococcus aureus [20]", "result": 256, "unit": "µg/mL"}, {"measurement": "MIC", "setting": "Staphylococcus aureus [21]", "result": 512, "unit": "µg/mL"}, {"measurement": "MIC", "setting": "Staphylococcus aureus [22]", "result": 512, "unit": "µg/mL"}, {"measurement": "MIC", "setting": "Staphylococcus aureus [23]", "result": 512, "unit": "µg/mL"}, {"measurement": "MIC", "setting": "Staphylococcus aureus [24]", "result": 512, "unit": "µg/mL"}, {"measurement": "MIC", "setting": "Staphylococcus aureus [25]", "result": 512, "unit": "µg/mL"}, {"measurement": "MIC", "setting": "Staphylococcus aureus [26]", "result": 512, "unit": "µg/mL"}, {"measurement": "MIC", "setting": "Staphylococcus aureus [27]", "result": 256, "unit": "µg/mL"}, {"measurement": "MIC", "setting": "Staphylococcus aureus [28]", "result": 512, "unit": "µg/mL"}, {"measurement": "MIC", "setting": "Staphylococcus aureus [29]", "result": 256, "unit": "µg/mL"}, {"measurement": "MIC", "setting": "Staphylococcus aureus [30]", "result": 512, "unit": "µg/mL"}, {"measurement": "MIC", "setting": "Staphylococcus aureus [31]", "result": 512, "unit": "µg/mL"}, {"measurement": "MIC", "setting": "Staphylococcus aureus [32]", "result": 512, "unit": "µg/mL"}, {"measurement": "MIC", "setting": "Staphylococcus aureus [33]", "result": 512, "unit": "µg/mL"}, {"measurement": "MIC", "setting": "Staphylococcus aureus [34]", "result": 512, "unit": "µg/mL"}, {"measurement": "MIC", "setting": "Staphylococcus aureus [35]", "result": 256, "unit": "µg/mL"}, {"measurement": "MIC", "setting": "Staphylococcus aureus [36]", "result": 8, "unit": "µg/mL"}]}]}
